The record followed here is ChEMBL document CHEMBL1141754, “A labdane diterpene glucoside from the rhizomes of Curcuma mangga” (J Nat Prod, 2005).

Assay [1] can be described thus: Antioxidant activity assessed as inhibition of copper-induced lipid peroxidation by Fe3(CN)6 method at 300 uM. It is filed as functional. Set-up: scale not given: the % may be the effect or the level left.
In another assay the test system is MCF7. Description: Cytotoxicity against human MCF7. In kind it is functional, cell-based. The procedure, abridged:
(§1)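 Five human cancer lines: HL-60 (leukemia), HepG2 (liver), MCF-7 (breast), DU-145 (prostate) and NCI-H460 (lung). IC50 given in μM ± SD from three experiments, each run in triplicate.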

Another assay relates to DU-145. Briefly: Cytotoxicity against human DU145. It is filed as functional, cell-based. Summed up: as §1
The subject of a further assay is HL-60. Description: Cytotoxicity against human HL60. In kind it is functional, cell-based. Summed up:
as §1

A further assay relates to NCI-H460. Description: Cytotoxicity against human NCI-H460. In kind it is functional, cell-based. The procedure, abridged: as §1
In a further assay the test system is HepG2. Briefly: Cytotoxicity against human HepG2. It is filed as functional, cell-based. Summed up: as §1

SMILES strings stand for the structures.

Take `C=C1CC[C@H]2C(C)(C)CCC[C@]2(C)[C@H]1C/C=C(/C=O)CC=O`: in assay [1], the Activity worked out at 5.7%.

As to `O=C(/C=C/c1ccc(O)cc1)CC(=O)/C=C/c1ccc(O)cc1` [BISDEMETHOXYCURCUMIN], the IC50 in the assay with MCF7 was 33.8 µM; in the assay on DU-145, 30.1 µM; with HL-60, 25.1 µM; with NCI-H460, 88.1 µM; with HepG2 it was more than 50 µM. Also, the Activity in assay [1] came to 93.3%.

In the case of `Cc1c(C)c2c(c(C)c1O)CC[C@@](C)(CCC[C@H](C)CCC[C@H](C)CCCC(C)C)O2`, the Activity in assay [1] is 45.2%.

In the case of `COc1cc2ccc(=O)oc2cc1O` [SCOPOLETIN], the IC50 in the assay on MCF7, in the assay with DU-145, with HL-60, with NCI-H460 and with HepG2 was more than 50 µM in each case. The Activity in assay [1] came out at 94.9%.

On to `C=C1CC[C@H]2C(C)(C)CCC[C@]2(C)[C@H]1C/C=C(/C=O)CC(OC)OC`, for which the Activity in assay [1] is 11.5%.

Regarding `CC1(C)[C@@H](O[C@@H]2O[C@H](CO)[C@@H](O)[C@H](O)[C@H]2O)CC[C@]2(C)[C@H]3CC(C4=CCOC4=O)OC(O)[C@H]3CC[C@@H]12` (stereo partly specified), in assay [1], the Activity worked out at 0%.

Regarding `COc1cc(/C=C/C(O)=C/C(=O)/C=C/c2ccc(O)cc2)ccc1O` [DEMETHOXYCURCUMIN], the IC50 with MCF7 was 18.5 µM; with DU-145 it was 21.7 µM; in the assay with HL-60, 24.2 µM; with NCI-H460 it was 25.7 µM; in the assay with HepG2, more than 50 µM. For the same molecule, in assay [1], the Activity turned out to be 93.8%.

`O=c1c(O)c(-c2ccc(O)c(O)c2)oc2cc(O)cc(O)c12`: in assay [1], the Activity came out at 51.3%.

For `C=C1CC[C@H]2C(C)(C)CCC[C@]2(C)[C@H]1C[C@@H](O)C1=CC(O)OC1=O` (stereo partly specified) [ZERUMIN B], the IC50 came to 0.59 µM in the assay with MCF7, 11.2 µM in the assay on DU-145, 7.21 µM with HL-60 and 25.3 µM in the assay on HepG2. For the same molecule, the Activity in assay [1] was found to be 16.5%.

Consider `Cc1cc(C(C)(C)C)c(O)c(C(C)(C)C)c1`, for which, in assay [1], the Activity was 99.9%.

As to `O=C(/C=C/C=C/c1ccc(O)cc1)/C=C/c1ccc(O)cc1`, the Activity in assay [1] was found to be 92.9%.

In the case of `COc1cc(/C=C/C(=O)CC(=O)/C=C/c2ccc(O)c(OC)c2)ccc1O` [CURCUMIN], the IC50 in the assay on MCF7 was 10.4 µM; in the assay on DU-145 it was 20.6 µM; in the assay with HL-60, 34.2 µM; in the assay with NCI-H460 it was 27.6 µM; with HepG2 it was 35.5 µM. Moreover, the Activity in assay [1] was determined as 96.5%.
